From ChEMBL document CHEMBL1151452, “Novel trypanocidal analogs of 5'-(methylthio)-adenosine” (Antimicrob Agents Chemother, 2008) come the findings set out here.

Test [1] concerns Trypanosoma brucei brucei. Kind of test: Antitrypanosomal activity against bloodstream form of Trypanosoma brucei brucei LAB 110 EATRO after 48 hrs by Z1 zoulter counter. In kind it is functional, organism-based. To be noted: for IC50: Trypanosoma brucei, LAB 110 EATRO, 48 h. In outline:
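Bloodstream forms were grown axenically in HMI-18 (IMDM with 1 μM hypoxanthine and 20% horse serum). Compounds were dissolved in water or DMSO, with final DMSO ≤0.3%. […] Parasites were counted by Coulter counter.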

The subject of test [2] is Trypanosoma brucei brucei. Briefly: Activity at bloodstream Trypanosoma brucei brucei 5'-deoxy-5'-(methylthio)-adenosine phosphorylase by spectrophotometry relative to control. More on the design: concentration or dose not given beside the values. To be noted: LAB 110 EATRO. In outline:
(§1)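 Enzyme was a cell-free extract of bloodstream trypanosomes harvested from rats. It was prepared by freeze-thawing three times in dry ice-methanol, spinning at 5,000 × g for 10 min, and dialysing 1 h (0.05 M Tris-HCl, 0.1 mM EDTA, 1 mM 2-mercaptoethanol, pH 7.4) to remove phosphate. The mix held 0 or 50 mM potassium phosphate pH 7.4, xanthine oxidase and 25–500 μM substrate. Adenine-derived 2,8-dihydroxyadenine was read at 305 nm over 1 h at 37°C. Activity is expressed relative to MTA.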

Test [3] concerns Trypanosoma brucei brucei. Kind of test: Activity at bloodstream Trypanosoma brucei brucei 5'-deoxy-5'-(methylthio)-adenosine phosphorylase by spectrophotometry in presence of 50 mM PO4- relative to control. To be noted: LAB 110 EATRO. Put shortly:
as §1

Test [4] concerns Trypanosoma brucei rhodesiense. Briefly: Growth stimulation of pentamidine and melarsoprol-resistant bloodstream form of Trypanosoma brucei rhodesiense isolate KETRI 243 at 100 uM after 48 hrs by Z1 zoulter counter.
For test [5], the system named is Trypanosoma brucei brucei. Kind of test: Growth stimulation of diamidine and melarsoprol-resistant bloodstream form of Trypanosoma brucei brucei isolate KETRI 243-As10-3 at 100 uM after 48 hrs by Z1 zoulter counter. In kind it is functional, organism-based.
The next test is filed under the species Mus musculus. Briefly: Activity at mouse liver 5'-deoxy-5'-(methylthio)-adenosine phosphorylase. The arrangement: concentration or dose not given beside the values.

The structures appear in SMILES notation. Active and inactive are the calls of the source. No cut-off for these calls is given here.

Usually IC50 stands for the concentration that gives 50% inhibition. `Cc1ncnc2c1ncn2[C@@H]1O[C@H](CSCCO)[C@@H](O)[C@H]1O` showed an IC50 in test [1] of 24.5 µM. Moreover, the Activity in test [2] turned out to be 25%; in test [3], 2%.

On to `NCCSC[C@H]1O[C@@H](n2cnc3c(N)ncnc32)[C@H](O)[C@@H]1O`, for which, in test [1], the concentration for half-maximal inhibition (IC50) is above 100 µM. In addition, the result in test [4] was Active.

With `OCCSC[C@H]1O[C@@H](n2cnc3c2ncn2ccnc32)[C@H](O)[C@@H]1O`, the IC50 in test [1] was above 100 µM. For the same compound, the Activity in test [2] came to 62%; in test [3], 56%.

Regarding `CC(=O)OCCSC[C@H]1O[C@@H](n2cnc3c(N)ncnc32)[C@H](OC(C)=O)[C@@H]1OC(C)=O`, half-maximal inhibition in test [1] (IC50) was put at 0.32 µM.

As to `CC(=O)O[C@@H]1[C@H](OC(C)=O)[C@@H](CSCCF)O[C@H]1n1cnc2c(N)ncnc21`, inhibition in test [1] was half-maximal at 0.83 µM (IC50).

Take `Nc1ncnc2c1ncn2[C@H]1C[C@H](O)[C@@H](CSCCO)O1`: the IC50 in test [1] was above 100 µM. For the same compound, the Activity in test [2] was determined as 81%; in test [3], 100%. Further, the result in test [5] was Active.

Compound `Nc1ncnc2c1ncn2[C@@H]1O[C@H](CSCCCO)[C@@H](O)[C@H]1O` came in with an IC50 in test [1] of 170 µM. For the same compound, the Activity turned out to be 27.4% in test [2] and 72.5% in test [3].

As to `OCCSC[C@H]1O[C@@H](n2cnc3c(F)ncnc32)[C@H](O)[C@@H]1O`, the IC50 in test [1] was above 100 µM. The Activity in test [2] amounted to 60%; in test [3], 42%.

Take `CCCSC[C@H]1O[C@@H](n2cnc3c(N)ncnc32)[C@H](O)[C@@H]1O`: the Activity in the test listed under Mus musculus was found to be 100%; in test [2], 26%; in test [3], 57.5%. Besides, half-maximal inhibition in test [1] (IC50) was put at 46 µM.

On to `CSC[C@H]1O[C@@H](n2ccc3c(N)ncnc32)[C@H](O)[C@@H]1O`, for which, in test [1], the IC50 was determined as 67 µM. Besides, the Activity in test [2] and in test [3] was 0% in each case.

With `CC(=O)OCCSC[C@H]1O[C@@H](n2cnc3c(C)ncnc32)[C@H](OC(C)=O)[C@@H]1OC(C)=O`, the IC50 in test [1] is 9.3 µM.

For `CC(=O)OCCSC[C@H]1O[C@@H](n2cnc3c(N)ncnc32)C[C@@H]1OC(C)=O`, it took 22 µM to reach half-maximal inhibition in test [1] (IC50).

With `Nc1ncnc2c1ncn2C[C@@H](O)CSCCO`, the IC50 in test [1] was above 100 µM.

As to `Nc1ncnc2c1ncn2[C@H]1CC[C@@H](CSCCO)O1`, the 50% inhibitory concentration (IC50) in test [1] came to 100 µM. Further, the results for the Activity in test [2] and in test [3] were 18% and 17%, respectively.

Take `CSC[C@H]1O[C@@H](n2cnc3c(N)ncnc32)[C@H](O)[C@@H]1O` [METHYLTHIOADENOSINE]: the Activity (in the test listed under Mus musculus; in test [2]; in test [3]) was 100% throughout. The compound also came in with an IC50 in test [1] of 100 µM.

In turn, `CC(=O)OCCSC[C@@H]1C[C@@H](OC(C)=O)[C@H](n2cnc3c(N)ncnc32)O1` returned an IC50 in test [1] of 0.64 µM.

Turning to `Nc1ncnc2c([C@@H]3N[C@H](CSCCO)[C@@H](O)[C@H]3O)c[nH]c12`, the concentration for half-maximal inhibition (IC50) in test [1] was above 10 µM.

Take `Nc1ncnc2c1ncn2[C@@H]1O[C@H](CSCCCF)[C@@H](O)[C@H]1O`: the Activity in the test listed under Mus musculus worked out at 64%; in test [2] it was 31.3%; in test [3] it was 47.5%. Further, the IC50 in test [1] worked out at 120 µM.

The compound `CC(=O)OCCSC[C@H]1O[C@@H](n2cnc3c(N)nc(F)nc32)[C@H](OC(C)=O)[C@@H]1OC(C)=O` yielded an IC50 in test [1] of 2.75 µM.

In turn, `OCCSC[C@H]1O[C@@H](n2cnc3cncnc32)[C@H](O)[C@@H]1O` registered an IC50 in test [1] of 34 µM. Moreover, the Activity in test [2] turned out to be 4%; in test [3], 11%.

Consider `Nc1ncnc2c1nnn2[C@@H]1O[C@H](CSCCO)[C@@H](O)[C@H]1O`, for which half-maximal inhibition in test [1] (IC50) required 7 µM.

`Nc1ncnc2c1ncn2[C@@H]1O[C@H](CSCCO)[C@@H](O)[C@H]1O` returned an IC50 in test [1] of 0.54 µM. Also, the results for the Activity in test [2] and in test [3] were 100% and 96%, respectively.

In the case of `CC(=O)OCCSC[C@H]1O[C@@H](n2cnc3c(N)nc(N)nc32)[C@H](OC(C)=O)[C@@H]1OC(C)=O`, the IC50 in test [1] came out at 12.5 µM.

As to `Nc1ncnc2c1ncn2[C@@H](CO)O[C@@H](CO)CSCCO`, the IC50 in test [1] was 14 µM. Moreover, the Activity came to 0% in test [2] and 44% in test [3].

`Nc1ncnc2c1ccn2[C@@H]1O[C@H](CSCCO)[C@@H](O)[C@H]1O` yielded an IC50 in test [1] of 0.042 µM. Besides, the Activity in test [2] and in test [3] was 0% each time.

For the compound `OCCSC[C@H]1O[C@@H](n2cnc3c(O)ncnc32)[C@H](O)[C@@H]1O`, the IC50 in test [1] was above 100 µM. For the same compound, the Activity in test [2] and in test [3] was 0% in each case.

`Nc1nc(F)nc2c1ncn2[C@@H]1O[C@H](CSCCO)[C@@H](O)[C@H]1O` registered an IC50 in test [1] of 1.9 µM. Also, the figures for the Activity in test [2] and in test [3] were 106% and 148%, respectively.

The compound `CC(=O)OCCSC[C@H]1O[C@@H](n2cnc(C(N)=O)n2)[C@H](OC(C)=O)[C@@H]1OC(C)=O` showed an IC50 in test [1] of 26.5 µM.

In test [1], `Nc1ncnc2c1ncn2COCCSCCO` returned an IC50 of 64 µM. The Activity is 78% in test [2] and 56% in test [3].

In test [1], `CC(=O)OCCSC[C@H]1O[C@@H](n2ccc3c(N)ncnc32)[C@H](OC(C)=O)[C@@H]1OC(C)=O` yielded an IC50 of 0.145 µM.

Take `Nc1ncnc2c1ncn2[C@@H]1O[C@H](CSCCF)[C@@H](O)[C@H]1O`: the Activity came out at 64% in the test filed under Mus musculus, 29.3% in test [2] and 75.3% in test [3]. Besides, half-maximal inhibition in test [1] (IC50) required 0.2 µM.

Take `Nc1nc(N)c2ncn([C@@H]3O[C@H](CSCCO)[C@@H](O)[C@H]3O)c2n1`: 3.9 µM corresponded to half-maximal inhibition in test [1] (IC50). For the same compound, the Activity in test [2] is 18%; in test [3], 29%.

With `CC(=O)OCCSC[C@H]1O[C@@H](n2cnc3cncnc32)[C@H](OC(C)=O)[C@@H]1OC(C)=O`, in test [1], the IC50 is 3.65 µM.

Turning to `CC(=O)OCCSC[C@H](COC(C)=O)O[C@H](COC(C)=O)n1cnc2c(N)ncnc21`, in test [1], 5.3 µM corresponded to half-maximal inhibition (IC50).

Turning to `COC(=O)CSC[C@H]1O[C@@H](n2cnc3c(N)ncnc32)[C@H](O)[C@@H]1O`, the IC50 in test [1] was 130 µM. In addition, the Activity in test [2] was 34%; in test [3], 84%.

As for `CC(=O)OCCSC[C@H]1O[C@@H](n2cnc3c(F)ncnc32)[C@H](OC(C)=O)[C@@H]1OC(C)=O`, the IC50 in test [1] was above 100 µM.

`Nc1ncnc2c1ncn2C[C@H](O)CSCCO` gave an IC50 in test [1] of 60 µM.

Take `CC(=O)OCCSC[C@H]1O[C@@H](n2cnc3c2ncn2ccnc32)[C@H](OC(C)=O)[C@@H]1OC(C)=O`: in test [1], the IC50 was determined as 35 µM.

For `Nc1ncnc2c1ncn2[C@@H]1O[C@H](CSCCO)C[C@H]1O`, in test [1], 12.5 µM corresponded to half-maximal inhibition (IC50). Also, the Activity in test [2] worked out at 37.8%; in test [3] it was 39.4%.

On to `NCCCSC[C@H]1O[C@@H](n2cnc3c(N)ncnc32)[C@H](O)[C@@H]1O`, for which the IC50 in test [1] is above 100 µM. Also, the values for the Activity in test [2] and in test [3] were 60% and 46%, respectively.

Consider `NC(=O)c1ncn([C@@H]2O[C@H](CSCCO)[C@@H](O)[C@H]2O)n1`, for which, in test [1], the “inhibition (INH)” value turned out to be 9%. The Activity in test [2] was determined as 70%; in test [3], 61%. The outcome in test [4] was Active.

As to `CCSC[C@H]1O[C@@H](n2cnc3c(N)ncnc32)[C@H](O)[C@@H]1O`, the Activity in the test listed under Mus musculus came out at 100%; in test [2], 26.9%; in test [3], 76.2%.

Take `CNC[C@H]1O[C@@H](n2cnc3c(N)ncnc32)[C@H](O)[C@@H]1O`: the half-maximal inhibitory concentration (IC50) in test [1] was above 100 µM. Besides, the Activity in test [2] was 0%; in test [3], 4%.

For `CSC[C@H]1O[C@@H](n2ccc3c(NC(C)=O)ncnc32)[C@H](OC(C)=O)[C@@H]1OC(C)=O`, 46 µM corresponded to half-maximal inhibition in test [1] (IC50).
